Laboratory results: the M2OR odorant receptor database

Tests used:
Details in all cases: stereoisomer not certain
OR52A5 (Homo sapiens) = molecular target: T1, OR52A5 (Homo sapiens) (UniProt Q9H2C5)
T1 sequence (whole entry): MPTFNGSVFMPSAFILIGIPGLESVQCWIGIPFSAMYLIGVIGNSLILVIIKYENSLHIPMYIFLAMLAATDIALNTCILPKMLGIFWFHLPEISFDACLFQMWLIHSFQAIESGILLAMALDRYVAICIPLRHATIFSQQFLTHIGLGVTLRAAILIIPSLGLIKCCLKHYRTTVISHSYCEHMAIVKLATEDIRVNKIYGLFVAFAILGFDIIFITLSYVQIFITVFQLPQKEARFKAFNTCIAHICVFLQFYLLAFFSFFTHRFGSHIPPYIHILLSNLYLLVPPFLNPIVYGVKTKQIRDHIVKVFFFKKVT
Procedure, shortened: (§1)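 Transient luciferase assays in mammalian cell lines were common, though methods varied by source. The values come from published papers and their supplementary material, with extra details from the original authors when needed. Responsive refers to a measured signal the original authors judged statistically different from baseline, and non-responsive (inactive) to the remainder.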

OR52B2 (Homo sapiens) = molecular target: T2, OR52B2 (Homo sapiens) (UniProt Q96RD2)
T2 sequence (whole entry): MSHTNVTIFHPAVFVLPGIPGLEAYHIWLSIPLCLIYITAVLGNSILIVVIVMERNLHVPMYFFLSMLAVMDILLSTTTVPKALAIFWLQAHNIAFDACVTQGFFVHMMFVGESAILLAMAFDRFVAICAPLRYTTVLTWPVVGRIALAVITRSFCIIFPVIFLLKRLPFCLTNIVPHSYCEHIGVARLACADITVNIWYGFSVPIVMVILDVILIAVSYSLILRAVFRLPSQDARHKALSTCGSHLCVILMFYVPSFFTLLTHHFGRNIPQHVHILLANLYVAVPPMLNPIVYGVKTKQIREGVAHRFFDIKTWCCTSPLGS
Procedure, shortened: as §1

OR52B4 (Homo sapiens) = molecular target: T3, OR52B4 (Homo sapiens) (UniProt Q8NGK2)
T3 sequence (whole entry): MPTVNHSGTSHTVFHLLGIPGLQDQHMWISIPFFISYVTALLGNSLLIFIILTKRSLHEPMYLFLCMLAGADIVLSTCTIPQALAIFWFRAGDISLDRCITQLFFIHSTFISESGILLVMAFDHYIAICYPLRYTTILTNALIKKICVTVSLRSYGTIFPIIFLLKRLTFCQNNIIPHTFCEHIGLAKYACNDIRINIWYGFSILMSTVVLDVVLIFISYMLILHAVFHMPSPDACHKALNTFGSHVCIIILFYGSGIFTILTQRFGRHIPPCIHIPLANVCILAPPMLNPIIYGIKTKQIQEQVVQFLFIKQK
Procedure, shortened: as §1

OR52B6 (Homo sapiens) = molecular target: T4, OR52B6 (Homo sapiens) (UniProt Q8NGF0)
T4 sequence (whole entry): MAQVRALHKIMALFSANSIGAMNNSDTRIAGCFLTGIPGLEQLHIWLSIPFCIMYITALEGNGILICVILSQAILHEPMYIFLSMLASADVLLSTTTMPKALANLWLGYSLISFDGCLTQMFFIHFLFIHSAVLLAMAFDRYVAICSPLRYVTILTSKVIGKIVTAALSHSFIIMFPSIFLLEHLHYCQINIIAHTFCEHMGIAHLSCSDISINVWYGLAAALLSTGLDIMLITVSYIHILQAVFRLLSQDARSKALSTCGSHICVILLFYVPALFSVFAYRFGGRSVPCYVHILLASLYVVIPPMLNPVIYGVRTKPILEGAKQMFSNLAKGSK
Procedure, shortened: as §1

OR52D1 (Homo sapiens) = molecular target: T5, OR52D1 (Homo sapiens) (UniProt Q9H346)
T5 sequence (whole entry): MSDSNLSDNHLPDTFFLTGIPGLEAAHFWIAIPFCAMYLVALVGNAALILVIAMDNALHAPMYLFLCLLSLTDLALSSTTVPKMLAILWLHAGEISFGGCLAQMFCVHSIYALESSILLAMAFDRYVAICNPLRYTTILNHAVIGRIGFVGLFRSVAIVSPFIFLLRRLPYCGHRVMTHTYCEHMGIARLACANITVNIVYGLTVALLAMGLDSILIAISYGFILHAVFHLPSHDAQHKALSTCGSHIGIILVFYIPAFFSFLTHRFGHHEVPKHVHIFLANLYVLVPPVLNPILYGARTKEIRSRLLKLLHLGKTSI
Procedure, shortened: as §1

OR52E2 (Homo sapiens) = OR52E2 (Homo sapiens) (UniProt Q8NGJ4)
Procedure, shortened: as §1

OR52E4 (Homo sapiens) = OR52E4 (Homo sapiens) (UniProt Q8NGH9)
Procedure, shortened: as §1

OR52E5 (Homo sapiens) = OR52E5 (Homo sapiens) (UniProt Q8NH55)
Procedure, shortened: as §1

OR52E6 (Homo sapiens) = OR52E6 (Homo sapiens) (UniProt Q96RD3)
Procedure, shortened: as §1

OR52E1 (Homo sapiens) = OR52E1 (Homo sapiens) (UniProt Q8NGJ3)
Procedure, shortened: as §1
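Further: active if original authors judged signal statistically different from baseline.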

Sequence of OR52E6 (Homo sapiens) (Q96RD3 whole entry): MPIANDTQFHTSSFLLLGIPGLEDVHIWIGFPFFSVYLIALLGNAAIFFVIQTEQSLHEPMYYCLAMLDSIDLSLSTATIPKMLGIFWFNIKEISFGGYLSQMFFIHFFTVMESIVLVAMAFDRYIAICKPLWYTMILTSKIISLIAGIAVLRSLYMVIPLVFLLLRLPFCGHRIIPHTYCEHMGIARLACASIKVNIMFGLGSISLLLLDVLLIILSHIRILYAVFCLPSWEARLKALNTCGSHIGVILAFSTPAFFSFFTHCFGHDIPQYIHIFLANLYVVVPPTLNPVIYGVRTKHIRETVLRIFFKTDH
Sequence of OR52E4 (Homo sapiens) (Q8NGH9 whole entry): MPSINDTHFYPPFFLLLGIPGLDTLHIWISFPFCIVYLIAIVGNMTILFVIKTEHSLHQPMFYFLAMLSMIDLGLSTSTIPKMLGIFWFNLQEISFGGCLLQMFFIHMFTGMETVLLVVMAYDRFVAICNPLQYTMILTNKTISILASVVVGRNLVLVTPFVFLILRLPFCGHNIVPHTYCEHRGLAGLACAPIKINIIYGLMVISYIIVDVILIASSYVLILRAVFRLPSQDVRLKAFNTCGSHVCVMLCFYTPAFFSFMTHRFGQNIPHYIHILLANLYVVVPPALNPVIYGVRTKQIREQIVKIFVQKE
Sequence of OR52E5 (Homo sapiens) (Q8NH55 whole entry): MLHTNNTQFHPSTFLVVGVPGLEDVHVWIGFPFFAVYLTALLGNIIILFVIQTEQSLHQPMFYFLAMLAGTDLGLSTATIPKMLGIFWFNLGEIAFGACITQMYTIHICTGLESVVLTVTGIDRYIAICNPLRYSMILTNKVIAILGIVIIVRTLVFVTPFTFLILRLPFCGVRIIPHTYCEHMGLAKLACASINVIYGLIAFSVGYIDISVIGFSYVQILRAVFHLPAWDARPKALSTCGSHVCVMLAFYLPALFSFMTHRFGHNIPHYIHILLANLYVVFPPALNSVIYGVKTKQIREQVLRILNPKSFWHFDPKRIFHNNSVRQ
Sequence of OR52E2 (Homo sapiens) (Q8NGJ4 whole entry): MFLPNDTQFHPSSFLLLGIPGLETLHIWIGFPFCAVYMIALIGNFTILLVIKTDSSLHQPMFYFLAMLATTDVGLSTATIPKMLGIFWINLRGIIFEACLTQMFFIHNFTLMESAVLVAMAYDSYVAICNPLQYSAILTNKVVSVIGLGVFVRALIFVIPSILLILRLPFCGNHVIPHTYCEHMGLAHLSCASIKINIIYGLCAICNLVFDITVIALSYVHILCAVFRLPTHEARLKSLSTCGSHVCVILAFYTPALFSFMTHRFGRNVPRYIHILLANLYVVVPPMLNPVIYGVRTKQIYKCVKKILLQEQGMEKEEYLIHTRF
Sequence of OR52E1 (Homo sapiens) (Q8NGJ3 whole entry): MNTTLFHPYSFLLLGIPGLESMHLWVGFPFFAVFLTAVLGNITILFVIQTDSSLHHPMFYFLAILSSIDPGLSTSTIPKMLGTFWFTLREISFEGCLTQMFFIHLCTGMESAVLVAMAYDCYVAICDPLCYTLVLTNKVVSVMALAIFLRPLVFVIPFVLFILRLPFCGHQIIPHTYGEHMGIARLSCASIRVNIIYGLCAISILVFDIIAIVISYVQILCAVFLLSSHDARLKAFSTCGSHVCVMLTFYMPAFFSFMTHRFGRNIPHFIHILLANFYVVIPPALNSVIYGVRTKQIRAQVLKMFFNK

| Structure (SMILES) | odorant receptor agonist call (OR52A5 (Homo sapiens)) | odorant receptor agonist call (OR52B2 (Homo sapiens)) | odorant receptor agonist call (OR52B4 (Homo sapiens)) | odorant receptor agonist call (OR52B6 (Homo sapiens)) | odorant receptor agonist call (OR52D1 (Homo sapiens)) | odorant receptor agonist call (OR52E2 (Homo sapiens)) | odorant receptor agonist call (OR52E4 (Homo sapiens)) | odorant receptor agonist call (OR52E5 (Homo sapiens)) | odorant receptor agonist call (OR52E6 (Homo sapiens)) | odorant receptor agonist call (OR52E1 (Homo sapiens)) |
| --- | --- | --- | --- | --- | --- | --- | --- | --- | --- | --- |
| CCC(S)C(C)CO (centres undefined) | inactive | inactive | inactive | inactive | inactive | inactive | inactive | inactive | inactive | – |
| CCCC(S)CCOC(C)=O (centres undefined) | inactive | inactive | inactive | inactive | inactive | inactive | inactive | – | inactive | inactive |
| CCCCCCO | – | – | – | – | inactive | – | – | – | – | – |
| CC1=NC(C)C(C)S1 (centres undefined) | inactive | inactive | inactive | inactive | inactive | inactive | inactive | – | inactive | inactive |
| Cc1cnc(C)c(C)n1 | inactive | inactive | inactive | inactive | inactive | inactive | inactive | – | inactive | inactive |
| CC(CO)CS (centres undefined) | inactive | inactive | inactive | inactive | inactive | inactive | inactive | inactive | inactive | – |
| Cc1cnccn1 | – | – | – | – | inactive | – | – | – | – | – |
| CCCCCCCCCCCC=O | – | – | – | – | inactive | – | – | – | – | – |
| COc1nccnc1CC(C)C | – | – | – | – | active | – | – | – | – | – |
| CC(=O)CCC=C(C)C | – | – | – | – | active | – | – | – | – | – |
| CCCCCC=O | – | – | – | – | inactive | – | – | – | – | – |
| CC1CCCCCCCCCCCCC(=O)C1 (centres undefined) | inactive | inactive | inactive | inactive | inactive | inactive | inactive | inactive | inactive | inactive |
| CCCCCCCCCCC(C)=O | – | – | – | – | inactive | – | – | – | – | – |
| CC(=O)C(C)O (centres undefined) | – | – | – | – | active | – | – | – | – | – |
| CCCCC(S)C(C)CO (centres undefined) | active | inactive | inactive | inactive | inactive | inactive | inactive | inactive | inactive | – |
| CCCCCC1CCCC(=O)O1 (centres undefined) | inactive | inactive | inactive | inactive | active | inactive | inactive | inactive | inactive | – |
| CCC1OC(=O)C(O)=C1C (centres undefined) | inactive | inactive | inactive | inactive | inactive | inactive | inactive | – | inactive | inactive |
| CCCCCCC=CCCC=O | inactive | inactive | inactive | inactive | inactive | inactive | inactive | inactive | inactive | inactive |
| CCCCCCCC(=O)[O-].[H+] | – | – | – | – | active | – | – | – | – | – |
| CCC1OC(C)=C(O)C1=O (centres undefined) | inactive | inactive | inactive | inactive | inactive | inactive | inactive | – | inactive | inactive |
| CCCCCCCCC(=O)O | – | inactive | – | – | active | – | – | – | – | – |
| CC1=C(O)C(=O)OC1C (centres undefined) | inactive | inactive | inactive | inactive | inactive | inactive | inactive | – | inactive | inactive |
| CCCCCC(S)C(C)CO (centres undefined) | inactive | inactive | inactive | inactive | inactive | inactive | inactive | inactive | inactive | – |
| CCCCCCCCCCO | – | – | – | – | inactive | – | – | – | – | – |
| CC1=C(O)C(=O)C(C)O1 (centres undefined) | inactive | inactive | inactive | inactive | inactive | inactive | inactive | – | inactive | inactive |
| CC(=O)c1c(C)c([N+](=O)[O-])c(C(C)(C)C)c([N+](=O)[O-])c1C | inactive | inactive | inactive | inactive | inactive | inactive | inactive | inactive | inactive | inactive |
| CCCCCC(=O)C(C)C(C)=O (centres undefined) | inactive | inactive | inactive | inactive | inactive | inactive | inactive | inactive | inactive | – |
